A short description of series [1]: In vitro cytotoxicity against mouse peritoneal macrophages at concentration 32 uM; Toxic. The class given is toxicity.
For series [2], the system named is MRC5. The series can be described thus: Cytotoxicity against MRC-5 cells at concentration 0.5 uM. The class given is functional. The settings on record: Homo sapiens. The method in brief: (§1)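 MRC-5 human embryonic lung diploid cells were seeded at 5000 per well. After 24 h the cells were washed and exposed to 2-fold drug dilutions in RPMI + 5% FCS, with final DMSO below 0.5%. Incubation was 7 days at 37 °C in 5% CO2. Viability was read by MTT absorbance at 540 nm.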

Series [3] relates to MRC5. In words: Cytotoxicity against MRC-5 cells at concentration 1 uM. The class given is functional. The settings on record: Homo sapiens. In a few lines: as §1
The test system of series [4] is MRC5. In words: Cytotoxicity against MRC-5 cells at concentration 32 uM. The class given is functional. The note with it: Homo sapiens. In a few lines:
as §1

In the next series the test system is Plasmodium falciparum. The series can be described thus: In vitro growth inhibition of Plasmodium falciparum FcB1R. The class given is functional, organism-based. In a few lines: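 Asynchronous P. falciparum cultures were grown in human erythrocytes at 0.5% parasitemia and 1% hematocrit. They were exposed to serial drug dilutions, with DMSO ≤0.1%, for 24 h at 37 °C before adding 0.5 µCi [3H]hypoxanthine per well. Inhibition was measured as incorporated radioactivity versus drug-free controls on the same plate. IC50 came from concentration–response curves, reported as mean ± SD of three independent experiments; FcB1R used several experiments.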

The nature of series [5]: In vitro cytotoxicity against mouse peritoneal macrophages at concentration 8 uM; Toxic. The class given is toxicity.
The subject of series [6] is MRC5. The series can be described thus: Cytotoxicity against MRC-5 cells at concentration 8 uM. The settings on record: Homo sapiens. The class given is functional. The method in brief:
as §1

Series [7] is filed under the species Mus musculus. The series can be described thus: In vitro cytotoxic activity against mouse peritoneal macrophages at a concentration 2 uM; Non-toxic. The class given is functional.
For series [8], the species on record is Mus musculus. The series can be described thus: In vitro cytotoxic activity against mouse peritoneal macrophages at a concentration 8 uM; Non-toxic. The class given is functional.
Series [9] in a line: In vitro cytotoxic activity against mouse peritoneal macrophages at concentration 32 uM; Toxic. The class given is toxicity.

From ChEMBL document CHEMBL1134480, “Antiplasmodial activity and cytotoxicity of bis-, tris-, and tetraquinolines with linear or cyclic amino linkers” (J Med Chem, 2001) come the findings set out here.

For the compound `Clc1ccc2c(NCCCCNCCCNc3ccnc4cc(Cl)ccc34)ccnc2c1`, the Cytotoxicity entry in series [1] is “Toxic”; in series [5], “Toxic”; in the series filed under Mus musculus [7], “Not toxic”. In the series with MRC5 [2], the cytotoxicity at 0.5 µM was 0%. In addition, in the series on MRC5 [3], the cytotoxicity at 1 µM turned out to be 0%. In addition, the cytotoxicity at 32 µM in the series with MRC5 [4] came out at 100%. The 50% inhibitory concentration (IC50) in the series on Plasmodium falciparum stood at 57 nM. The compound further came in with a cytotoxicity at 8 µM with MRC5 [6] of 100%.

In the series on MRC5 [2], `Clc1ccc2c(N3CCCNCCN(c4ccnc5cc(Cl)ccc45)CCCNCC3)ccnc2c1` showed a cytotoxicity at 0.5 µM of 0%. The cytotoxicity at 1 µM in the series with MRC5 [3] was found to be 0%. Also, the cytotoxicity at 32 µM in the series on MRC5 [4] stood at 98%. This compound also registered an IC50 in the series with Plasmodium falciparum of more than 1000 nM. Besides, the Cytotoxicity result is “Not toxic” in the series filed under Mus musculus [8], “Toxic” in series [9] and “Not toxic” in the series listed under Mus musculus [7]. Besides, the cytotoxicity at 8 µM in the series on MRC5 [6] was 0%.
